Bioassay records deposited in PubChem by several laboratories.
Pf gamet viab = late stage P. falciparum gametocyte viability inhibitors, primary screen, ATP luminescence, HTS; P. falciparum stage V gametocytes, 24 h; inhibition, % at 10.9 µM; 150,000 compounds, 0.065% hits;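 active = inhibition above the mean plus 3 SD of compounds within the control limits, set per campaign, cut at about 38% in these data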;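 also: 0% = DMSO wells and 100% = medium only without gametocytes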
Biofilm kill mix = clotrimazole potentiators killing C. albicans biofilm, primary screen, 4-compound mixtures; C. albicans biofilm persisters + clotrimazole, fluorescence viability; primary screen in compound mixtures of four per well; inhibition, % at 7.6 µM; 120,000 compounds, 0.02% hits; AID 1242, 2008;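 active = inhibition above 30.3% in the primary screen of four-compound pools, then above 30% when the compound was retested; inconclusive = passed the primary limit but could not be retested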;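 also: compounds exposed to preformed 24 h biofilms for 48 h; 0% = untreated biofilm control and 100% = clotrimazole plus chlorhexidine kill blank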
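System: C. albicans CAF4-2 wild-type biofilms; Medium: RPMI/MOPS medium, pH 7.0; Reagent: Clotrimazole, 50 µg/mL; Times: biofilm formation 24 h, compound exposure 48 h, 37 °C; Detection: 2-h Alamar Blue fluorescence, 535/590 nm excitation/emission; Evaluation: percent inhibition of biofilm viability.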
ROMK primary = ROMK potassium channel modulators, primary screen, cell-based, thallium flux, MLSMR library; B-score at 10 µM; AID 1918, 2009; ATP-sensitive inward rectifier potassium channel 1 (Homo sapiens), P48048; Tet-inducible ROMK, thallium flux fluorescence; actives lie on both sides; 130,000 compounds, 2% hits;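 active = signal ratio slope over the read window, or its plate-corrected B-score, at least 3 SD from the plate mean, either direction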;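 also: B-score of the F/F0 ratio slope over 7 to 12 s after thallium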
Target sequence (P48048 whole entry, looked up): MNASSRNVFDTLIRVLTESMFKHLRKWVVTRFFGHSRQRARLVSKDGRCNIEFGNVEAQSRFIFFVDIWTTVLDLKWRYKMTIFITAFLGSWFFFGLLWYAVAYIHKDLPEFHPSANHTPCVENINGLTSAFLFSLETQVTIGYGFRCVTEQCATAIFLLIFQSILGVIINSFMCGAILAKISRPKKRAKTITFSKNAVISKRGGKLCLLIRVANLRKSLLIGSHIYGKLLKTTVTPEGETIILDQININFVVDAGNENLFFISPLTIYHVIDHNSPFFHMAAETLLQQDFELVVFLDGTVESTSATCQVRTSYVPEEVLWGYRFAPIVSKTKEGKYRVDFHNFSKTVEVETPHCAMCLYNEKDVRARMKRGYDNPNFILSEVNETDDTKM
ROMK retest = ROMK channel modulator hit retest, confirmation, cell-based, thallium flux, duplicate, resupplied hits; fluorescence ratio; hits give low values; AID 1917, 2009; 3,000 compounds, 54% hits; normalized thallium flux (F/F0 slope) at 10 µM; shares compounds with ROMK primary;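 active = Flux at 10 µM at least 3 SD below or above vehicle control mean in one or both replicates; inconclusive = no clear call, values can overlap the other calls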
The depositor's hits bear a star; ? = inconclusive; . = no result shown. The sample as a whole holds a higher share of hits than the screen did.

SMILES	Pf gamet viab	Biofilm kill mix	ROMK primary	ROMK retest
CC(=O)NN1C(=O)/C(=C\c2ccc(Br)o2)SC1=S	10.3	-0.1	-4.14*	0.0551*
CC(C)C(c1nnnn1Cc1ccco1)N1CCN(C2CCCC2)CC1 (stereo not drawn)	.	.	-1.07	.
COc1cc2c(cc1OC)CN(CC(=O)Nc1ccc(S(=O)(=O)N(C)C)cc1)CC2	-15.7	10.1	0.492	.
O=C(Nc1ccccc1-c1ccccc1)C(c1ccccc1)c1ccccc1	-34.1	14.1	0.278	.
CCCN1C=CC(=CC=C(C#N)C#N)C=C1	-13.4	9.5	.	.
COc1ccc(CC(=O)Nc2cccc(-c3ccc4nncn4n3)c2)cc1OC	-15.1	20.8	-0.568	.
C#CCCc1ccccc1/C=[N+](/C)[O-]	-9.7	.	.	.
Cc1ccc(-n2cc(CNC(C)c3cnn(C)c3C)c(-c3ccc(F)cc3)n2)cc1 (stereo not drawn)	-2.2	11.5	-4.09*	0.0542*
Cc1ccc(-c2c[n+](CC(=O)Nc3c(C)cccc3C)c3n2CCC3)cc1	2.7	25.4	.	.
COC(=O)C1=C(C(=O)OC)[C@@H]2N(Cc3ccccc3)c3ccccc3[C@@]23C[C@@H](C(=O)OC)N(C(=O)c2cccs2)C3=N1	.	13.4	.	.
Cc1nn(Cc2ccccc2)c(Cl)c1/C=C1\NC(=S)NC1=O	9.0	-4.2	0.919	.
CCC(C)(C)c1ccc(OCCCC[n+]2cccc(C)c2)c(C(C)(C)CC)c1	-8.9	13.4	-4.07*	0.0466*
CN1CCN(CCCN2c3ccccc3Sc3ccc(Cl)cc32)CC1	.	13.4	.	0.0481*
O=C(Nc1cc(S(=O)(=O)N2CCCCC2)ccc1Cl)c1ccccc1NS(=O)(=O)c1ccc(F)cc1	4.4	11.1	0.91	.
COC(=O)C1C(=O)C2=C(CC1C)NC(C)=C(C(=O)OC(C)C)C2c1ccc(C)o1 (stereo not drawn)	.	.	-0.0757	.
Cc1ccc(NS(=O)(=O)c2cc3c4c(cccc4c2)C(=O)NC3=O)cc1	-9.8	13.4	1.66*	?
COc1cc([N+](=O)[O-])ccc1NC(=O)/C=C\C(=O)O	3.2	4.6	0.0234	.
COc1ccc(-n2c(C)nc(N)c2C(=O)c2ccccc2)cc1	-28.2	17.4	.	.
CCCCN(Cc1ccccc1)S(=O)(=O)c1cc(Br)cc2c1N(C(C)=O)C(C)C2 (stereo not drawn)	.	.	-3.11	.
CC(=O)C1=C(c2ccccc2)OC(N)=C(C#N)C1c1ccccc1C (stereo not drawn)	14.6	16.2	.	.
O=C(Nc1ccc2oc(-c3cccnc3)nc2c1)c1cccnc1	.	.	-5.09*	0.0799
C1CC(CN2CCOCC2)CN(Cc2nc(CC3CC3)no2)C1 (stereo not drawn)	13.6	8.6	0.0971	.
Cc1cc(C)n2nc(SCC(=O)c3ccccc3)nc2n1	1.9	.	0.338	.
Cc1ccnc(NS(=O)(=O)c2ccc(NC(=O)c3ccc(N4C(=O)CCC4=O)cc3)cc2)n1	8.4	8.7	0.0651	.
N#CCCN(Cc1cccs1)C(=O)Nc1ccccc1	-21.7	-0.2	0.504	.
SMILES	Pf gamet viab	Biofilm kill mix	ROMK primary	ROMK retest
N#C/C(=C\c1cccc([N+](=O)[O-])c1)C(=O)NCc1ccc(Cl)cc1	-15.5	-2.5	-0.0665	.
O=C(COc1ncnc2scc(-c3ccc(Cl)cc3)c12)NCc1ccco1	-9.3	.	.	0.061*
Cc1c(Cl)cccc1NC(=O)CNC(=O)c1ccc(F)cc1	4.3	0.4	.	?
Cc1ccc(-n2cc(CNC(C)Cn3cncn3)c(-c3ccc(F)cc3)n2)cc1 (stereo not drawn)	7.2	13.5	-1.64	.
Clc1cccc(-c2cc3nc4c(c(N5CCOCC5)n3n2)CCCC4)c1	.	.	-3.91*	0.0637*
COC(=O)Cc1c(C(=O)OC)nnn1-c1cccc(C(F)(F)F)c1	2.3	8.5	.	.
CC(C)Oc1ccc(/C=C/C(=O)NCC2COc3ccccc3O2)cc1 (stereo not drawn)	10.7	21.1	.	.
O=CNC(Cc1ccccc1)C(=O)O (stereo not drawn)	.	.	2.15*	0.0754
CCNc1nn2ccccc2c1/C=C(\C#N)C(=O)OCC	.	8.6	.	.
Cc1ccc(C(=O)Nc2ccnc(-c3cccnc3)n2)cc1	-12.8	-2.9	4.57*	0.111*
Cc1c(N=Cc2cc(Br)cc(Br)c2O)cccc1C(=O)O	-7.7	-13.3	3.41*	0.105*
COc1ccc(CNC(=O)CCC(=O)Nc2nnc(CC(C)C)s2)cc1	-0.8	33.6	.	.
COc1ccc(S(=O)(=O)N2CCOCC2)cc1NC(=O)CCc1c[nH]c2ccccc12	25.4	9.2	-0.137	.
Cc1ccc(C(=O)/C=C/c2cn(CC(O)CN3CCOCC3)c3ccccc23)cc1 (stereo not drawn)	-14.4	3.5	-1.7	.
COc1ccc(S(=O)(=O)N2CCCCCC2)cc1NC(=O)c1c2c(nc3ccccc13)CCN(Cc1ccccc1)C2	0.9	2.1	-1.63	.
COc1cc2c(cc1OC)CN(C(=O)c1ccc3nc[nH]c3c1)CC2	-2.1	6.9	3.44*	0.0841
Cc1cc(C)cc(C(=O)NC(CC(N)=O)c2ccc(NCC3CC3)c([N+](=O)[O-])c2)c1 (stereo not drawn)	-14.2	.	.	.
COc1cc(CCCN2CCNC[C@@H]2Cc2ccccc2)cc(OC)c1OC	-19.4	.	.	.
COc1ccc(NC(=O)c2cc3c(=O)n(C)c4ccccc4c3s2)cc1OC	8.6	11.0	-0.242	.
NCCCC[C@H]1CNC(=O)C(=O)N1CCc1cccc(F)c1	.	-0.8	.	.
N#C/C(=C\c1cccnc1)C(=O)NC1CCCCC1	.	13.8	-5.27*	0.036*
COc1ccccc1CNC(=O)/C=C/c1ccc(Br)o1	-14.3	43.3	0.698	.
Cc1cc2cc(C#N)c(N3CCN(S(C)(=O)=O)CC3)nc2cc1C	-6.0	12.0	-1.32	.
CC(C)(C)c1ccc(N2C(=O)CSC2c2cccnc2)cc1 (stereo not drawn)	-49.7	16.8	.	.
CCc1ccc(C(=O)OCC(=O)c2c(N)n(CC(C)C)c(=O)n(C)c2=O)cc1	4.3	-1.7	-10.6*	0.0816
SMILES	Pf gamet viab	Biofilm kill mix	ROMK primary	ROMK retest
COc1cccc(-c2cc(C(=O)Nc3cccc(O)c3)no2)c1	11.6	.	.	.
CC(=N/O)/C(C)=N\NC(=O)c1ccccn1	9.1	9.1	-3.88*	0.0715
CCN(CC)C(=O)c1ccc(COc2ccc(Cl)c(C)c2)o1	-18.3	.	.	.
O=C(Nc1ccc2oc(=O)ccc2c1)c1cc([N+](=O)[O-])ccc1N1CCOCC1	-35.2	3.9	-7.29*	0.0311*
CCc1ccccc1N1C(=O)C(Cl)=C(N2CCOCC2)C1=O	-17.1	.	.	.
CO/N=C/c1ccc(N2CCCC2)c([N+](=O)[O-])c1	-5.2	-1.1	-0.573	.
Cc1cccc(C(=O)NCCN2CCOCC2)c1[N+](=O)[O-]	-7.8	8.8	-0.0628	.
N#CC1=C(SCC(=O)NC23CC4CC(CC(C4)C2)C3)NC(=O)C(C#N)C12CCCCC2 (stereo not drawn)	2.0	.	-3.69*	0.0569*
CCCCNc1cc(C)nc(NCc2ccccc2)n1	.	.	-4.09*	0.0505*
CC(=O)c1ccc(N2CCN(C(=O)c3ccc(Cn4c(=S)[nH]c5ccc(N6CCOCC6)cc5c4=O)cc3)CC2)cc1	8.5	14.6	0.663	.
